# Source: ChEMBL document CHEMBL4428115, “Molecular docking studies, biological and toxicity evaluation of dihydroisoquinoline derivatives as potential anticancer agents” (Bioorg Med Chem, 2016)
# pIC50: −log10 of the molar value.
# Key:
# [1] = tested on: K562; experiment: Antiproliferative activity against human K562 cells; assay type: functional, cell-based
# [2] = tested on: MCF7; experiment: Potency index, ratio of bestatin IC50 to compound IC50 for human MCF7 cells; assay type: functional
# [3] = Antioxidant activity assessed as DPPH free radical scavenging activity; assay type: functional
# [4] = Selectivity index, ratio of IC50 for mouse BALB/3T3 cells to IC50 for human Jurkat cells; assay type: toxicity; conditions: BALB/3T3 cells versus Jurkat cells, read-out: Ratio IC50
# [5] = Selectivity index, ratio of IC50 for mouse BALB/3T3 cells to IC50 for human Raji cells; assay type: toxicity; conditions: BALB/3T3 cells versus Raji cells, read-out: Ratio IC50
# [6] = Selectivity index, ratio of IC50 for mouse BALB/3T3 cells to IC50 for human K562 cells; assay type: toxicity; conditions: BALB/3T3 cells versus K562 cells, read-out: Ratio IC50
# [7] = Toxicity in Dunkin-Hartley guinea pig assessed as mild skin sensitization incidents at 1 % administered intradermally followed by 50% topical application in the sites of intradermal injection for 24 to 72 hrs followed by 50 % of compound challenge; parameters: species or system Cavia porcellus; conditions: in vivo
# Summary of the method: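 Maximization-type test: 11 treated and 6 sham control guinea pigs. Induction was an intradermal 1% suspension in peanut oil with Freund's Complete Adjuvant, then 50% topical at the injection sites, after 10% sodium lauryl sulfate pretreatment. Challenge was 50% in peanut oil on the right flank, vehicle on the left. Skin was scored at 24, 48 and 72 h.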
structure (smiles),measurement,setting,value
CCOC(=O)C1(C(=O)OCC)Cc2cc(OCc3ccccc3)cc(OCc3ccccc3)c2C=N1,pIC50,[1],4.15
same,Ratio IC50,[2],15
same,pIC50,[3],3.00
same,selectivity ratio,[4],2.5
same,selectivity ratio,[5],59.8
same,selectivity ratio,[6],0.5
same,Activity,[7],18.2%
